Test results: ChEMBL document CHEMBL4406852, “Combating fluconazole-resistant fungi with novel β-azole-phenylacetone derivatives” (Eur J Med Chem, 2019)
Values after ≈ are worked out from the molar mass of the structure shown.

Legend:
Assay type in all cases: functional
Candida albicans [1] = experiment: Antifungal activity against fluconazole-resistant Candida albicans 901 assessed as reduction in fungal growth incubated for 24 hrs by serial dilution method; settings: Candida albicans, 901, 24 h
In short: (§1)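 Fluconazole-resistant C. albicans clinical isolates (17# and CaR from AIDS patients; 632, 901, 904 from clinic) tested by CLSI broth dilution MIC in RPMI 1640 buffered to pH 7.0 with MOPS. Compounds dissolved in DMSO, serially diluted to final 0.03–16 or 0.125–64 μg/mL; inoculum 1–5 × 10^3 CFU/mL; 35 °C, 24 h. MIC = lowest concentration inhibiting visible growth; fluconazole and itraconazole as controls.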

Candida albicans [2] = experiment: Antifungal activity against Candida albicans SC5314 assessed as reduction in fungal growth incubated for 24 hrs by serial dilution method; settings: SC5314, 24 h
In short: (§2)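 MIC by CLSI broth microdilution in RPMI 1640 buffered to pH 7.0 with MOPS. Compounds dissolved in DMSO and serially diluted to final 0.03–16 or 0.125–64 µg/mL. Inoculum 1–5 × 10^3 CFU/mL. Incubation 35 °C, 24 h. Drug-free growth and fungus-free blank controls. MIC is the lowest concentration preventing visible growth.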

Candida albicans [3] = experiment: Antifungal activity against Candida albicans GIM 2.194 assessed as reduction in fungal growth incubated for 24 hrs by serial dilution method; settings: GIM 2.194, 24 h; in short: as §2
Candida albicans [4] = experiment: Antifungal activity against fluconazole-resistant Candida albicans 904 assessed as reduction in fungal growth incubated for 24 hrs by serial dilution method; settings: Candida albicans, 904, 24 h; in short: as §1
Candida tropicalis = experiment: Antifungal activity against Candida tropicalis GIM 2.183 assessed as reduction in fungal growth incubated for 24 hrs by serial dilution method; settings: GIM 2.183, 24 h; in short: as §2
Nakaseomyces glabratus = experiment: Antifungal activity against Candida glabrata assessed as reduction in fungal growth incubated for 24 hrs by serial dilution method; in short: as §2
Candida albicans [5] = experiment: Antifungal activity against fluconazole-resistant Candida albicans 17 assessed as reduction in fungal growth incubated for 24 hrs by serial dilution method; settings: Candida albicans, 17, 24 h; in short: as §1
Candida albicans [6] = experiment: Antifungal activity against fluconazole-resistant Candida albicans 632 assessed as reduction in fungal growth incubated for 24 hrs by serial dilution method; settings: Candida albicans, 632, 24 h; in short: as §1
Candida parapsilosis = experiment: Antifungal activity against Candida parapsilosis GIM 2.190 assessed as reduction in fungal growth incubated for 24 hrs by serial dilution method; settings: Lodderomyces parapsilosis, GIM 2.190, 24 h; in short: as §2
Candida albicans [7] = experiment: Antifungal activity against fluconazole-resistant Candida albicans CaR assessed as reduction in fungal growth incubated for 24 hrs by serial dilution method; in short: as §1

Compound | MIC (Candida albicans [1]) | MIC (Candida albicans [2]) | MIC (Candida albicans [3]) | MIC (Candida albicans [4]) | MIC (Candida tropicalis) | MIC (Nakaseomyces glabratus) | MIC (Candida albicans [5]) | MIC (Candida albicans [6]) | MIC (Candida parapsilosis) | MIC (Candida albicans [7])
O=C(NC(Cn1ccnc1)C(=O)c1cccc(F)c1)c1ccc(-c2ccccc2)cc1F (stereo not given) | 2 µg/mL (≈ 4.64 µM) | 0.125 µg/mL (≈ 0.29 µM) | 0.5 µg/mL (≈ 1.16 µM) | 32 µg/mL (≈ 74.2 µM) | 0.5 µg/mL (≈ 1.16 µM) | 2 µg/mL (≈ 4.64 µM) | 4 µg/mL (≈ 9.27 µM) | > 64 µg/mL | 0.5 µg/mL (≈ 1.16 µM) | 2 µg/mL (≈ 4.64 µM)
O=C(NC(Cn1ccnc1)C(=O)c1ccccc1)c1ccc(-c2ccccc2F)cc1 (stereo not given) | – | 0.5 µg/mL (≈ 1.21 µM) | 1 µg/mL (≈ 2.42 µM) | – | 0.25 µg/mL (≈ 0.605 µM) | 1 µg/mL (≈ 2.42 µM) | – | – | 2 µg/mL (≈ 4.84 µM) | –
O=C(NC(Cn1ccnc1)C(=O)c1ccc(Cl)cc1)c1ccc(-c2ccccc2)cc1F (stereo not given) | > 64 µg/mL | 0.06 µg/mL (≈ 0.134 µM) | 0.5 µg/mL (≈ 1.12 µM) | 32 µg/mL (≈ 71.4 µM) | 0.06 µg/mL (≈ 0.134 µM) | 0.25 µg/mL (≈ 0.558 µM) | > 64 µg/mL | > 64 µg/mL | 0.125 µg/mL (≈ 0.279 µM) | > 64 µg/mL
O=C(NC(Cn1ccnc1)C(=O)c1cccc(Cl)c1)c1ccc(-c2ccccc2)c(F)c1 (stereo not given) | 4 µg/mL (≈ 8.93 µM) | 0.06 µg/mL (≈ 0.134 µM) | 0.125 µg/mL (≈ 0.279 µM) | 4 µg/mL (≈ 8.93 µM) | 0.125 µg/mL (≈ 0.279 µM) | 0.25 µg/mL (≈ 0.558 µM) | > 64 µg/mL | 4 µg/mL (≈ 8.93 µM) | 0.5 µg/mL (≈ 1.12 µM) | > 64 µg/mL
O=C(NC(Cn1ccnc1)C(=O)c1ccccc1)c1ccc(-c2ccccc2)c(Cl)c1 (stereo not given) | – | > 16 µg/mL | > 16 µg/mL | – | > 16 µg/mL | > 64 µg/mL | – | – | > 64 µg/mL | –
O=C(NC(Cn1ccnc1)C(=O)c1cccc(F)c1)c1ccc(-c2ccccc2)c(F)c1 (stereo not given) | 0.25 µg/mL (≈ 0.579 µM) | 0.125 µg/mL (≈ 0.29 µM) | 0.25 µg/mL (≈ 0.579 µM) | 0.5 µg/mL (≈ 1.16 µM) | 1 µg/mL (≈ 2.32 µM) | 2 µg/mL (≈ 4.64 µM) | > 64 µg/mL | 1 µg/mL (≈ 2.32 µM) | 1 µg/mL (≈ 2.32 µM) | > 64 µg/mL
Cc1cc(C(=O)NC(Cn2ccnc2)C(=O)c2ccccc2)ccc1-c1ccccc1 (stereo not given) | – | > 16 µg/mL | > 16 µg/mL | – | > 16 µg/mL | > 64 µg/mL | – | – | > 64 µg/mL | –
Cc1cc(-c2ccccc2)ccc1C(=O)NC(Cn1ccnc1)C(=O)c1ccccc1 (stereo not given) | – | > 16 µg/mL | > 16 µg/mL | – | > 16 µg/mL | > 64 µg/mL | – | – | > 64 µg/mL | –
O=C(NC(Cn1ccnc1)C(=O)c1ccccc1)c1ccc(-c2ccccc2)cc1 (stereo not given) | 0.5 µg/mL (≈ 1.26 µM) | 0.06 µg/mL (≈ 0.152 µM) | 0.125 µg/mL (≈ 0.316 µM) | 1 µg/mL (≈ 2.53 µM) | 0.06 µg/mL (≈ 0.152 µM) | 0.25 µg/mL (≈ 0.632 µM) | > 64 µg/mL | 2 µg/mL (≈ 5.06 µM) | 0.125 µg/mL (≈ 0.316 µM) | > 64 µg/mL
O=C(NC(Cn1ccnc1)C(=O)c1ccc(F)cc1)c1ccc(-c2ccccc2)cc1 (stereo not given) | 1 µg/mL (≈ 2.42 µM) | 0.06 µg/mL (≈ 0.145 µM) | 0.25 µg/mL (≈ 0.605 µM) | 2 µg/mL (≈ 4.84 µM) | 0.25 µg/mL (≈ 0.605 µM) | 0.5 µg/mL (≈ 1.21 µM) | > 64 µg/mL | 2 µg/mL (≈ 4.84 µM) | 0.25 µg/mL (≈ 0.605 µM) | > 64 µg/mL
O=C(NC(Cn1ccnc1)C(=O)c1ccccc1)c1ccc(-c2ccccc2)cc1F (stereo not given) | > 64 µg/mL | 0.125 µg/mL (≈ 0.302 µM) | 0.25 µg/mL (≈ 0.605 µM) | 8 µg/mL (≈ 19.3 µM) | 0.06 µg/mL (≈ 0.145 µM) | 0.5 µg/mL (≈ 1.21 µM) | 2 µg/mL (≈ 4.84 µM) | 32 µg/mL (≈ 77.4 µM) | 0.125 µg/mL (≈ 0.302 µM) | 4 µg/mL (≈ 9.67 µM)
O=C(NC(Cn1ccnc1)C(=O)c1ccc(Cl)cc1)c1ccc(-c2ccccc2)c(F)c1 (stereo not given) | > 64 µg/mL | 0.06 µg/mL (≈ 0.134 µM) | 0.5 µg/mL (≈ 1.12 µM) | > 64 µg/mL | 0.06 µg/mL (≈ 0.134 µM) | 0.5 µg/mL (≈ 1.12 µM) | > 64 µg/mL | > 64 µg/mL | 1 µg/mL (≈ 2.23 µM) | > 64 µg/mL
Cc1cccc(-c2ccc(C(=O)NC(Cn3ccnc3)C(=O)c3ccccc3)cc2)c1 (stereo not given) | – | > 16 µg/mL | > 16 µg/mL | – | > 16 µg/mL | > 64 µg/mL | – | – | > 64 µg/mL | –
O=C(NC(Cn1ccnc1)C(=O)c1ccccc1)c1ccc(-c2cccc(F)c2)cc1 (stereo not given) | – | 0.25 µg/mL (≈ 0.605 µM) | 0.5 µg/mL (≈ 1.21 µM) | – | 0.125 µg/mL (≈ 0.302 µM) | > 64 µg/mL | – | – | 1 µg/mL (≈ 2.42 µM) | –
Cc1ccc(C(=O)C(Cn2ccnc2)NC(=O)c2ccc(-c3ccccc3)cc2)cc1 (stereo not given) | 16 µg/mL (≈ 39.1 µM) | 0.06 µg/mL (≈ 0.147 µM) | 0.125 µg/mL (≈ 0.305 µM) | 32 µg/mL (≈ 78.1 µM) | 0.03 µg/mL (≈ 0.0733 µM) | 0.25 µg/mL (≈ 0.611 µM) | > 64 µg/mL | > 64 µg/mL | 0.5 µg/mL (≈ 1.22 µM) | > 64 µg/mL
